Most compounds without a hit are left out; they make up all but 2.3% or so of the library.
V1R ag counter – counter-screen for oxytocin receptor agonists: human V1a receptor agonists; P37288; CHO-V1R cells, Fluo-8 calcium fluorescence, agonist mode; 0% DMSO, 100% 3 nM vasopressin; activation, % at 3 µM; 320,000 tested, 0.25% active;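 active = activation above the mean activation of all tested compounds plus 3 SD, per screening run, cut at about 20% in these data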;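 also: signal is peak over basal fluorescence ratio across a 100 second FLIPR read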
OXTR agonist – agonists of human oxytocin receptor; P30559; CHO-OTR cells, Fluo-8 calcium fluorescence; normalized: DMSO 0%, oxytocin 100%; activation, % at 3 µM; 320,000 tested, 0.32% active; AID 2435;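 active = activation above the mean of all tested compounds plus 3 SD, cutoff set per screening run, cut at about 20% in these data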;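 also: peak over basal fluorescence ratio from a 100 s FLIPR kinetic read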
Target sequence (P30559 whole entry, looked up): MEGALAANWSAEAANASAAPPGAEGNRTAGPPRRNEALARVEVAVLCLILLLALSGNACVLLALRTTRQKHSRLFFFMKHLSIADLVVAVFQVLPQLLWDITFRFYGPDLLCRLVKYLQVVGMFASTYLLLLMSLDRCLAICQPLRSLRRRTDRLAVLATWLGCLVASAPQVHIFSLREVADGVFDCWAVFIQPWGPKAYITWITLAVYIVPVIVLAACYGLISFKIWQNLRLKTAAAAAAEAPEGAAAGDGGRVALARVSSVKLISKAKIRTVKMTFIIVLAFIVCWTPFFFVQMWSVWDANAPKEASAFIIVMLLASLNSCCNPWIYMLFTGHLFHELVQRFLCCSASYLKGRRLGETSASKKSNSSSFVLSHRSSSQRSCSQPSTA
OXTR potentiate – human OXTR potentiation | CHO-OTR cells, Fluo-8 calcium fluorescence, potentiator mode; 0% = oxytocin EC15, 100% = EC100 | 320,000 tested, 0.061% active | activation, % at 3 µM | AID 2445 | P30559;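 active = activation above that plate's cutoff, the mean activation of tested compounds plus 3 SD, cut at about 6.6% in these data, passing the limit was not always enough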;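 also: 100% uses oxytocin at 75 nM as the full agonist control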
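Replication – single well per compound, singlicate · Assay system – CHO cell line stably expressing human OTR · Timing – 6 min pre-incubation, 100 s read · Measure – normalized max/min fluorescence ratio, % activation · Doses – 3.0 µM, one dose · Detection – Fluo-8 calcium dye fluorescence · Probe or stimulus – oxytocin near EC15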
TAAR1 ag – agonists of human TAAR1 | 360,000 tested, 0.99% active | CHO RD-HGA16 TAAR1, Fluo-8 calcium fluorescence; vehicle wells 0%, saturating PEA agonist 100% | activation, % at 3 µM | Q96RJ0;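 active = activation above the mean activation of all test compounds in the run plus 3 SD, cut at about 38% in these data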
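Assay system: CHO-derived RD-HGA16 cells with stable Gα16 and human TAAR1; timing: 17-24 h seeding, 75 min 37 °C dye, 30 min RT; read-out: % activation from peak over basal fluorescence ratio, DMSO-to-PEA scaled; measured by: kinetic Fluo-8 calcium fluorescence; benchmarks: low control DMSO, high control PEA (EC100); doses: 3 µM single concentration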
TAAR1 antagonist – antagonists of human TAAR1; Q96RJ0; CHO RD-HGA16 TAAR1, Fluo-8 calcium fluorescence, antagonist; inhibition, % at 3 µM; 360,000 tested, 1.5% active;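 active = inhibition above a per-plate cutoff, the mean inhibition of test compounds on that plate plus 3 SD, cut at about 49% in these data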;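 also: 0% = DMSO plus EC80 beta-PEA response and 100% = DMSO alone without agonist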
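Test system: RD-HGA16 CHO cells with stable hTAAR1 and Gα16 / Probe or stimulus: EC80 β-phenethylamine stimulus / Times: seeding 17-24 h prior, 75-min 37 °C, 30-min RT dye loading / Detection: Fluo-8 calcium-sensitive fluorescence / Read-out basis: % inhibition scaled between DMSO and EC80 PEA controls / Repeats: singlicate, one well per test compound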
TAAR1 nonsel count – nonselective antagonist in TAAR1 antagonist counter-screen | shares compounds with TAAR1 antagonist | inhibition, % at 3 µM | counterscreen cell line, calcium fluorescence, antagonist mode | 2,400 tested, 77% active; in the data active = inhibition above about 22%;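 also: CHO-Ga16 host cells stimulated with ATP at an EC80 level; 0% = agonist EC80 plus vehicle and 100% = vehicle without agonist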
TAAR1 antag conf – confirmation of human TAAR1 antagonists. shares compounds with TAAR1 antagonist. TAAR1-expressing cells, fluorescence antagonist read-out. inhibition, % at 3 µM. 2,400 tested, 40% active. AID 651785; in the data active = inhibition above about 49%;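 also: CHO-Ga16 host cells challenged with agonist PEA near its EC80; 0% = agonist at EC80 plus vehicle and 100% = vehicle with no agonist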
Ga16 nonsel ag – counter-screen for TAAR1 antagonists: nonselective Ga16 agonists; Ga16-expressing cells, calcium fluorescence, agonist counterscreen; AID 651953; activation, % at 3 µM; shares compounds with TAAR1 antagonist; 2,400 tested, 18% active; in the data active = activation above about 12%;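 also: 0% = vehicle wells and 100% = saturating stimulus response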
TAAR1 ag counter – TAAR1 agonism, antagonist counter-screen; shares compounds with TAAR1 antagonist; hTAAR1 cell line, fluorescence activation, agonist mode; activation, % at 3 µM; 2,400 tested, 2% active; AID 651955; in the data active = activation above about 37%;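 also: CHO cells stably expressing TAAR1 with calcium dye readout; 0% = DMSO vehicle and 100% = full agonist response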
Active calls of the source: *; nt = not tested or not shown.

SMILES	V1R ag counter	OXTR agonist	OXTR potentiate	TAAR1 ag	TAAR1 antagonist	TAAR1 nonsel count	TAAR1 antag conf	Ga16 nonsel ag	TAAR1 ag counter
C[C@H]1CN([C@@H](C)CO)C(=O)CCCn2nncc2CO[C@H]1CN(C)C(=O)c1cc(-c2ccccc2)on1	nt	nt	nt	5.6	-20.4	nt	nt	nt	nt
COc1cccc(CN2C(=O)[C@H]3Cc4c([nH]c5ccccc45)C(C)(C)N3C2=O)c1	1.4	1.4	-14.3	17.2	61.4*	25.4*	41.5	8.8	9.7
CC(=O)NC(Cc1cccc(C)c1)C(=O)NC1CCN(S(=O)(=O)c2ccccc2)CC1 (centres undefined)	0.7	0.8	-5.0	2.2	-4.8	nt	nt	nt	nt
CCOc1ccc(/C=C(\C#N)C(=O)c2c(C)[nH]c3ccccc23)cc1OC	2.4	-1.8	-7.0	2.1	57.9*	15.2	38.4	4.9	6.4
CCN(CC)S(=O)(=O)c1ccc(C(C)NCC(=O)Nc2ccccc2C(=O)NC2CC2)cc1 (centres undefined)	nt	nt	nt	11.2	58.5*	32.8*	51.6*	9.1	8.9
COc1ccccc1/C=C/C(=O)NC(=S)N(C)C1CCCCC1	-0.2	-0.2	2.2	14.9	68.5*	33.0*	46.4	4.8	-0.6
COc1ccc(-c2cc(C(=O)Nc3c(C)n(C)n(-c4ccccc4)c3=O)c3ccccc3n2)cc1	1.3	1.6	-6.6	14.7	58.5*	25.6*	40.1	7.8	8.1
CCC(=O)OCC(=O)c1c(N)n(Cc2ccccc2)c(=O)n(C)c1=O	0.8	-0.1	-4.3	3.5	-7.3	nt	nt	nt	nt
COc1ccccc1N1CCN(C(=O)CSc2ncnc3scc(-c4ccccc4)c23)CC1	-1.5	-2.9	-10.5	2.6	55.9*	21.8*	33.4	4.9	9.9
O=C1[C@H]2[C@@H](/C=C/c3ccccc3)N3C(=O)CN(Cc4ccccn4)C(=O)[C@@]3(Cc3ccccc3)[C@H]2C(=O)N1c1ccccc1	-0.4	-0.4	0.4	23.4	69.7*	28.1*	48.3	10.2	8.3
O=C(CSCc1cccc(Br)c1)N=Nc1c(O)[nH]c2ccccc12	-0.8	-2.1	-10.2	1.8	11.6	nt	nt	nt	nt
Cc1cc(-c2ccc(C)c(S(=O)(=O)NCc3ccc(OC(C)C)cc3)c2)on1	-0.8	-2.2	-14.1	-1.8	-8.7	nt	nt	nt	nt
COC(=O)c1cccc(C#CC(NP(=O)(c2ccccc2)c2ccccc2)c2ccccc2)c1 (centres undefined)	2.5	1.4	-1.4	16.4	72.5*	27.9*	36.2	2.2	1.6
Cc1cccc(OCC(=O)NNC(=O)C2CCN(c3ncnc4sc(C)c(C)c34)CC2)c1	2.0	1.9	-15.2	19.4	75.0*	35.9*	51.6*	11.1	20.1
COc1ccc(-c2csc3nc(-c4cccnc4)nc(N4CCC(C(N)=O)CC4)c23)cc1OC	2.2	2.3	-10.5	20.1	52.5*	18.5	33.0	9.4	7.9
Cc1cc(=O)n2[nH]c(SCc3c(F)cccc3Cl)nc2n1	0.5	-0.3	1.7	2.1	-34.8	nt	nt	nt	nt
O=C1CCCc2c1cc(C(=O)Nc1ccc(Br)cn1)c(=O)n2-c1ccccc1	0.3	0.2	-6.8	11.1	105.9*	1.1	-3.1	1.5	-0.6
COc1ccc(-c2cn(Cc3ccc4ccccc4c3)nn2)cc1	3.1	0.4	-8.1	30.5	106.3*	46.3*	80.7*	9.6	14.5
Cc1oc2cc(O)cc(C)c2c(=O)c1-c1cnn(-c2ccccc2)c1	4.3	1.8	-16.6	4.2	57.5*	32.9*	44.6	8.2	4.5
Cc1cc(-c2ccccc2C(=O)O)on1	0.3	0.5	-13.5	0.6	10.1	nt	nt	nt	nt

Screening results (PubChem BioAssay)
